From ChEMBL document CHEMBL3588853, “Synthesis, biological evaluation, and molecular docking studies of novel 1-benzene acyl-2-(1-methylindol-3-yl)-benzimidazole derivatives as potential tubulin polymerization inhibitors” (Eur J Med Chem, 2015)

Tests used:
HepG2 = assay: Growth inhibition of human HepG2 cells assessed as inhibition of cell proliferation after 24 hrs by MTT assay; assay type: functional; details: HepG2, 24 h
Outline: (§1)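 Cells seeded at (1–5) × 10^3 per well and grown 12 h at 37 °C. Compounds added at increasing concentrations in medium with 10% FBS for 24 h. MTT dye then added, followed by 3–4 h at 37 °C. Medium discarded, formazan dissolved in DMSO and plate read. GI50 calculated relative to DMSO-treated control wells.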

Tubulin = Tubulin (Bos taurus, UniProt Q6B856+Q862F3); assay: Inhibition of bovine brain tubulin polymerization extent after 20 mins by turbidimetrically
Chain of Tubulin (Q6B856 whole entry): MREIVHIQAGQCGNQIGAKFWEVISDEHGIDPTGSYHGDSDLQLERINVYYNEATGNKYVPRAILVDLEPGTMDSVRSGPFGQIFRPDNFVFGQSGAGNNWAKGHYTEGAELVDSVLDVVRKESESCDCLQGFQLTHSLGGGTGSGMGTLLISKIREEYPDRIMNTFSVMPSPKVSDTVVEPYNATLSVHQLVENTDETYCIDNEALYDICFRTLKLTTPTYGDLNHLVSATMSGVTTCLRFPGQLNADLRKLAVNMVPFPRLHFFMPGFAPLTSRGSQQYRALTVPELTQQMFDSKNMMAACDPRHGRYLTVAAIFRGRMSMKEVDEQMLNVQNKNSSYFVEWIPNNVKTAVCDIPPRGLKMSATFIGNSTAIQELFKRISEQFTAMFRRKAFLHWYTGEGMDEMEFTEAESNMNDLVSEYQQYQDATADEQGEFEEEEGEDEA
Chain of Tubulin (Q862F3 whole entry): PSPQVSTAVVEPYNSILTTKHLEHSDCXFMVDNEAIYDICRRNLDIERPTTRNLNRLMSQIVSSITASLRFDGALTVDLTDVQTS

MCF7 = assay: Growth inhibition of human MCF7 cells assessed as inhibition of cell proliferation after 24 hrs by MTT assay; assay type: functional; details: MCF7, 24 h; outline: as §1
A549 [1] = assay: Growth inhibition of human A549 cells assessed as inhibition of cell proliferation after 24 hrs by MTT assay; assay type: functional; details: A549, 24 h; outline: as §1
Tubulin (Bos taurus) = Tubulin (Bos taurus) (UniProt Q6B856+Q862F3); details: at 5 µM
A549 [2] = assay: Induction of cell cycle arrest in human A549 cells assessed as accumulation at G2/M phase at 1 uM after 24 hrs by propidium iodide staining based flow cytometric analysis (reference value: 13.26%); assay type: functional
A549 [3] = assay: Induction of apoptosis in human A549 cells assessed as early apoptotic cells at 5 uM after 24 hrs by annexin V/PI double staining FACScalibur flow cytometry (reference value: 0.061%); assay type: functional
A549 [4] = assay: Induction of cell cycle arrest in human A549 cells assessed as accumulation at SubG0 phase at 2 uM after 24 hrs by propidium iodide staining based flow cytometric analysis (reference value: 0%); assay type: functional
A549 [5] = assay: Induction of cell cycle arrest in human A549 cells assessed as accumulation at G0/G1 phase at 2 uM after 24 hrs by propidium iodide staining based flow cytometric analysis (reference value: 79.11%); assay type: functional
A549 [6] = assay: Induction of cell cycle arrest in human A549 cells assessed as accumulation at S phase at 1 uM after 24 hrs by propidium iodide staining based flow cytometric analysis (reference value: 7.63%); assay type: functional
A549 [7] = assay: Induction of cell cycle arrest in human A549 cells assessed as accumulation at SubG0 phase at 1 uM after 24 hrs by propidium iodide staining based flow cytometric analysis (reference value: 0%); assay type: functional
A549 [8] = assay: Induction of apoptosis in human A549 cells assessed as viable cells at 2 uM after 24 hrs by annexin V/PI double staining FACScalibur flow cytometry (reference value: 99%); assay type: functional; details: A549, 24 h, read-out: Activity
A549 [9] = assay: Induction of apoptosis in human A549 cells assessed as viable cells at 1 uM after 24 hrs by annexin V/PI double staining FACScalibur flow cytometry (reference value: 99%); assay type: functional; details: A549, 24 h, read-out: Activity
A549 [10] = assay: Induction of apoptosis in human A549 cells assessed as necrotic cells at 2 uM after 24 hrs by annexin V/PI double staining FACScalibur flow cytometry (reference value: 0.529%); assay type: functional
A549 [11] = assay: Induction of apoptosis in human A549 cells assessed as viable cells at 5 uM after 24 hrs by annexin V/PI double staining FACScalibur flow cytometry (reference value: 99%); assay type: functional; details: A549, 24 h, read-out: Activity
A549 [12] = assay: Induction of apoptosis in human A549 cells assessed as late apoptotic cells at 5 uM after 24 hrs by annexin V/PI double staining FACScalibur flow cytometry (reference value: 0.406 %); assay type: functional
A549 [13] = assay: Induction of apoptosis in human A549 cells assessed as necrotic cells at 5 uM after 24 hrs by annexin V/PI double staining FACScalibur flow cytometry (reference value: 0.529%); assay type: functional
A549 [14] = assay: Induction of cell cycle arrest in human A549 cells assessed as accumulation at SubG0 phase at 5 uM after 24 hrs by propidium iodide staining based flow cytometric analysis (reference value: 0%); assay type: functional
A549 [15] = assay: Induction of apoptosis in human A549 cells assessed as late apoptotic cells at 1 uM after 24 hrs by annexin V/PI double staining FACScalibur flow cytometry (reference value: 0.406 %); assay type: functional
A549 [16] = assay: Induction of apoptosis in human A549 cells assessed as early apoptotic cells at 2 uM after 24 hrs by annexin V/PI double staining FACScalibur flow cytometry (reference value: 0.061%); assay type: functional
A549 [17] = assay: Induction of apoptosis in human A549 cells assessed as early apoptotic cells at 1 uM after 24 hrs by annexin V/PI double staining FACScalibur flow cytometry (reference value: 0.061%); assay type: functional
A549 [18] = assay: Induction of apoptosis in human A549 cells assessed as late apoptotic cells at 2 uM after 24 hrs by annexin V/PI double staining FACScalibur flow cytometry (reference value: 0.406 %); assay type: functional
A549 [19] = assay: Induction of cell cycle arrest in human A549 cells assessed as accumulation at G0/G1 phase at 1 uM after 24 hrs by propidium iodide staining based flow cytometric analysis (reference value: 79.11%); assay type: functional
A549 [20] = assay: Induction of cell cycle arrest in human A549 cells assessed as accumulation at S phase at 2 uM after 24 hrs by propidium iodide staining based flow cytometric analysis (reference value: 7.63%); assay type: functional
A549 [21] = assay: Induction of cell cycle arrest in human A549 cells assessed as accumulation at G2/M phase at 5 uM after 24 hrs by propidium iodide staining based flow cytometric analysis (reference value: 13.26%); assay type: functional
A549 [22] = assay: Induction of cell cycle arrest in human A549 cells assessed as accumulation at G2/M phase at 2 uM after 24 hrs by propidium iodide staining based flow cytometric analysis (reference value: 13.26%); assay type: functional
A549 [23] = assay: Induction of apoptosis in human A549 cells assessed as necrotic cells at 1 uM after 24 hrs by annexin V/PI double staining FACScalibur flow cytometry (reference value: 0.529%); assay type: functional
A549 [24] = assay: Induction of cell cycle arrest in human A549 cells assessed as accumulation at S phase at 5 uM after 24 hrs by propidium iodide staining based flow cytometric analysis (reference value: 7.63%); assay type: functional
A549 [25] = assay: Induction of cell cycle arrest in human A549 cells assessed as accumulation at G0/G1 phase at 5 uM after 24 hrs by propidium iodide staining based flow cytometric analysis (reference value: 79.11%); assay type: functional

COc1ccc2c(c1)c(-c1nc3ccccc3n1C(=O)c1cccc(Br)c1)cn2C
GI50 (HepG2): 51.3 µM | IC50 (Tubulin): 29.2 µM | GI50 (MCF7): 52.7 µM | GI50 (A549 [1]): 24.8 µM | inhibition (Tubulin (Bos taurus)): 57%

COc1ccc(C(=O)n2c(-c3cn(C)c4ccccc34)nc3ccccc32)cc1OC
GI50 (HepG2): 8.4 µM | IC50 (Tubulin): 2.1 µM | GI50 (MCF7): 10.2 µM | GI50 (A549 [1]): 3.1 µM | inhibition (Tubulin (Bos taurus)): 87%

COc1cc(C(=O)n2c(-c3cn(C)c4ccccc34)nc3ccccc32)cc(OC)c1OC
GI50 (HepG2): 4.3 µM | IC50 (Tubulin): 1.6 µM | GI50 (MCF7): 5.4 µM | GI50 (A549 [1]): 2.6 µM | inhibition (Tubulin (Bos taurus)): 95%

Cn1cc(-c2nc3ccccc3n2C(=O)c2ccccc2)c2cc(Br)ccc21
GI50 (HepG2): 48.1 µM | IC50 (Tubulin): 25.3 µM | GI50 (MCF7): 50.3 µM | GI50 (A549 [1]): 23.1 µM | inhibition (Tubulin (Bos taurus)): 60%

COc1ccc(/C=C\c2cc(OC)c(OC)c(OC)c2)cc1O [COMBRETASTATIN A4]
GI50 (HepG2): 7.4 µM | GI50 (MCF7): 9.4 µM | GI50 (A549 [1]): 2.8 µM | inhibition (Tubulin (Bos taurus)): 93%

COc1cccc(C(=O)n2c(-c3cn(C)c4ccc(Br)cc34)nc3ccccc32)c1
GI50 (HepG2): 17.8 µM | IC50 (Tubulin): 5.7 µM | GI50 (MCF7): 18.2 µM | GI50 (A549 [1]): 10.8 µM | inhibition (Tubulin (Bos taurus)): 78%

COc1ccc2c(c1)c(-c1nc3ccccc3n1C(=O)c1ccc(OC)c(OC)c1)cn2C
GI50 (HepG2): 5.1 µM | IC50 (Tubulin): 1.7 µM | GI50 (MCF7): 6.3 µM | GI50 (A549 [1]): 2.7 µM | inhibition (Tubulin (Bos taurus)): 94%

COc1ccc2c(c1)c(-c1nc3ccccc3n1C(=O)c1cc(OC)c(OC)c(OC)c1)cn2C
GI50 (HepG2): 3.8 µM | Activity (A549 [2]): 27.23% | Activity (A549 [3]): 17.2% | Activity (A549 [4]): 0% | Activity (A549 [5]): 57.42% | Activity (A549 [6]): 12.51% | Activity (A549 [7]): 0% | viability at 2 µM (A549 [8]): 77.3% | viability at 1 µM (A549 [9]): 79.8% | Activity (A549 [10]): 0.543% | viability at 5 µM (A549 [11]): 76.2% | Activity (A549 [12]): 6.03% | Activity (A549 [13]): 0.595% | IC50 (Tubulin): 1.5 µM | Activity (A549 [14]): 0% | Activity (A549 [15]): 4.77% | GI50 (MCF7): 5.1 µM | Activity (A549 [16]): 17% | Activity (A549 [17]): 14.8% | GI50 (A549 [1]): 2.4 µM | Activity (A549 [18]): 5.13% | Activity (A549 [19]): 60.17% | Activity (A549 [20]): 12.51% | Activity (A549 [21]): 39.46% | Activity (A549 [22]): 33.21% | Activity (A549 [23]): 0.59% | Activity (A549 [24]): 11.24% | inhibition (Tubulin (Bos taurus)): 96% | Activity (A549 [25]): 49.3%

COc1ccc2c(c1)c(-c1nc3ccccc3n1C(=O)c1ccccc1OC)cn2C
GI50 (HepG2): 23.6 µM | IC50 (Tubulin): 8.4 µM | GI50 (MCF7): 23.9 µM | GI50 (A549 [1]): 11.9 µM | inhibition (Tubulin (Bos taurus)): 73%

COc1cc(C(=O)n2c(-c3cn(C)c4ccc(Br)cc34)nc3ccccc32)cc(OC)c1OC
GI50 (HepG2): 8.2 µM | IC50 (Tubulin): 2 µM | GI50 (MCF7): 9.7 µM | GI50 (A549 [1]): 3 µM | inhibition (Tubulin (Bos taurus)): 91%

COc1ccc2c(c1)c(-c1nc3ccccc3n1C(=O)c1ccccc1)cn2C
GI50 (HepG2): 37.9 µM | IC50 (Tubulin): 19.6 µM | GI50 (MCF7): 38.4 µM | GI50 (A549 [1]): 16.7 µM | inhibition (Tubulin (Bos taurus)): 64%

COc1ccccc1C(=O)n1c(-c2cn(C)c3ccc(Br)cc23)nc2ccccc21
GI50 (HepG2): 34.6 µM | IC50 (Tubulin): 17.3 µM | GI50 (MCF7): 36.2 µM | GI50 (A549 [1]): 12.8 µM | inhibition (Tubulin (Bos taurus)): 68%

Cn1cc(-c2nc3ccccc3n2C(=O)c2cccc(Br)c2)c2cc(Br)ccc21
GI50 (HepG2): 67.3 µM | IC50 (Tubulin): 39.7 µM | GI50 (MCF7): 68.2 µM | GI50 (A549 [1]): 38.5 µM | inhibition (Tubulin (Bos taurus)): 51%
